Results published in ChEMBL document CHEMBL1649119, “Daptomycin pharmacokinetics in adult oncology patients with neutropenic fever” (Antimicrob Agents Chemother, 2009).

Experiments:
[1] = Clearance in healthy human at 8 mg/kg, iv administered as 30 mins infusion every 24 hrs measured on day 14; assay type: ADME, organism-based; design: dose 8 mg/kg, route intravenous; details: in vivo
[2] = Volume of distribution at steady state in moderately obese adult human at 4 mg/kg, iv administered as single dose 30 mins infusion; assay type: ADME, organism-based; design: dose 4 mg/kg, route intravenous; details: in vivo, read-out: Vdss
[3] = AUC (0 to infinity) in healthy adult human at 6 mg/kg, iv administered as single dose 30 mins infusion; assay type: ADME, organism-based; design: dose 6 mg/kg, route intravenous, time infinity; details: plasma
[4] = Mean residence time in adult human subjects at 6 mg/kg, iv administered as single dose 30 mins infusion; assay type: ADME, organism-based; design: dose 6 mg/kg, route intravenous; details: in vivo
[5] = Apparent volume of distribution during terminal phase in healthy human at 6 mg/kg, iv administered as 30 mins infusion every 24 hrs measured on day 1; assay type: ADME, organism-based; design: dose 6 mg/kg, route intravenous; details: in vivo
[6] = Half life in healthy human at 8 mg/kg, iv administered as 30 mins infusion every 24 hrs measured on day 14; assay type: ADME, organism-based; design: dose 8 mg/kg, route intravenous; details: in vivo
[7] = Cmax in healthy human at 8 mg/kg, iv administered as 30 mins infusion every 24 hrs measured on day 7; assay type: ADME, organism-based; design: dose 8 mg/kg, route intravenous; details: in vivo
Homo sapiens [8] = test: Apparent volume of distribution during terminal phase in healthy human subjects at 6 mg/kg, iv administered as 30 mins infusion every 24 hrs measured on day 1; assay type: ADME, organism-based; design: dose 6 mg/kg, route intravenous; details: in vivo
[9] = Half life in healthy human at 4 mg/kg, iv administered as 30 mins infusion every 24 hrs measured on day 7; assay type: ADME, organism-based; design: dose 4 mg/kg, route intravenous; details: in vivo
[10] = Apparent volume of distribution during terminal phase in healthy human subjects at 6 mg/kg, iv administered as 30 mins infusion every 24 hrs measured on day 4; assay type: ADME, organism-based; design: dose 6 mg/kg, route intravenous; details: in vivo
[11] = Half life in nonobese human at 4 mg/kg, iv administered as single dose 30 mins infusion; assay type: ADME, organism-based; design: dose 4 mg/kg, route intravenous; details: in vivo
[12] = Half life in healthy human subjects at 10 mg/kg, iv administered as 30 mins infusion every 24 hrs measured on day 4; assay type: ADME, organism-based; design: dose 10 mg/kg, route intravenous; details: in vivo
[13] = Cmax in healthy human subjects at 8 mg/kg, iv administered as 30 mins infusion every 24 hrs measured on day 1; assay type: ADME, organism-based; design: dose 8 mg/kg, route intravenous; details: in vivo
[14] = AUC (0 to infinity) in healthy human at 4 mg/kg, iv administered as single dose 30 mins infusion; assay type: ADME, organism-based; design: time infinity, dose 4 mg/kg, route intravenous; details: plasma
[15] = AUC (0 to infinity) in healthy human subjects at 10 mg/kg, iv administered as 30 mins infusion every 24 hrs measured on day 14; assay type: ADME, organism-based; design: time infinity, dose 10 mg/kg, route intravenous; details: plasma
Homo sapiens [16] = test: Unbound clearance in healthy human at 4 mg/kg, iv administered as 30 mins infusion every 24 hrs measured on day 1; assay type: ADME, organism-based; design: dose 4 mg/kg, route intravenous; details: in vivo
[17] = Clearance in healthy human at 6 mg/kg, iv administered as 30 mins infusion every 24 hrs measured on day 1; assay type: ADME, organism-based; design: dose 6 mg/kg, route intravenous; details: in vivo
[18] = Plasma protein binding in human after 2 hrs; assay type: ADME, cell-free; details: read-out: PPB (converted)
Summary of the method: (§1)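 Neutropenic-fever oncology patients received 6 mg/kg IV daptomycin; serum was drawn 0.5, 2 and 8 h after the end of infusion. Free drug was obtained by ultrafiltration (30,000-MW cutoff) and quantified by HPLC against a saline-matrix curve of 0.25–100 μg/ml, with total plasma drug also measured. Percent bound was (total − free)/total × 100; results are given as mean ± SD.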

[19] = Mean residence time in healthy human at 4 mg/kg, iv administered as single dose 30 mins infusion; assay type: ADME, organism-based; design: dose 4 mg/kg, route intravenous; details: in vivo
[20] = Clearance in healthy human subjects at 8 mg/kg, iv administered as 30 mins infusion every 24 hrs measured on day 4; assay type: ADME, organism-based; design: dose 8 mg/kg, route intravenous; details: in vivo
[21] = AUC (0 to infinity) in healthy human subjects at 12 mg/kg, iv administered as 30 mins infusion every 24 hrs measured on day 1; assay type: ADME, organism-based; design: time infinity, dose 12 mg/kg, route intravenous; details: plasma
[22] = Renal clearance in young healthy human at 4 mg/kg, iv administered as single dose 30 mins infusion; assay type: ADME, organism-based, Kidney; design: dose 4 mg/kg, route intravenous; details: in vivo, read-out: CL_renal (converted)
[23] = Drug excretion in nonobese adult human urine assessed as unchanged drug at 4 mg/kg, iv administered as single dose 30 mins infusion; assay type: ADME, organism-based; design: dose 4 mg/kg, route intravenous; details: read-out: Drug uptake
[24] = Renal clearance in nonobese adult human at 4 mg/kg, iv administered as single dose 30 mins infusion; assay type: ADME, organism-based, Kidney; design: dose 4 mg/kg, route intravenous; details: in vivo, read-out: CL_renal (converted)
[25] = Apparent volume of distribution during terminal phase in healthy human subjects at 12 mg/kg, iv administered as 30 mins infusion every 24 hrs measured on day 14; assay type: ADME, organism-based; design: dose 12 mg/kg, route intravenous; details: in vivo
Homo sapiens [26] = test: Unbound clearance in healthy human at 8 mg/kg, iv administered as 30 mins infusion every 24 hrs measured on day 1; assay type: ADME, organism-based; design: dose 8 mg/kg, route intravenous; details: in vivo
[27] = Plasma protein binding in human after 0.5 hrs; assay type: ADME, cell-free; details: read-out: PPB (converted); summary of the method: as §1
[28] = Mean residence time in cancer patient with neutropenic fever at 6 mg/kg, iv administered as 30 mins infusion every 24 hrs; assay type: ADME, organism-based; design: dose 6 mg/kg, route intravenous; details: human, in vivo
Summary of the method: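 Patients with neutropenic fever; 6 mg/kg by total body weight, 30-min IV infusion every 24 h; serial plasma sampling predose to 24 h after infusion start. Total plasma drug by validated HPLC; mean residence time from noncompartmental analysis of concentration-time data.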

[29] = Half life in healthy human subjects at 12 mg/kg, iv administered as 30 mins infusion every 24 hrs measured on day 4; assay type: ADME, organism-based; design: dose 12 mg/kg, route intravenous; details: in vivo
[30] = Apparent volume of distribution during terminal phase in healthy human subjects at 10 mg/kg, iv administered as 30 mins infusion every 24 hrs measured on day 14; assay type: ADME, organism-based; design: dose 10 mg/kg, route intravenous; details: in vivo
[31] = Cmax in healthy human at 4 mg/kg, iv administered as single dose 30 mins infusion; assay type: ADME, organism-based; design: dose 4 mg/kg, route intravenous; details: in vivo
[32] = Cmax in healthy human at 4 mg/kg, iv administered as 30 mins infusion every 24 hrs measured on day 1; assay type: ADME, organism-based; design: dose 4 mg/kg, route intravenous; details: in vivo
[33] = Half life in healthy human at 4 mg/kg, iv administered as single dose 30 mins infusion; assay type: ADME, organism-based; design: dose 4 mg/kg, route intravenous; details: in vivo
[34] = Clearance in healthy human subjects at 10 mg/kg, iv administered as 30 mins infusion every 24 hrs measured on day 14; assay type: ADME, organism-based; design: dose 10 mg/kg, route intravenous; details: in vivo
Homo sapiens [35] = test: AUC (0 to infinity) in healthy human subjects at 6 mg/kg, iv administered as 30 mins infusion every 24 hrs measured on day 1; assay type: ADME, organism-based, Plasma; design: time infinity, dose 6 mg/kg, route intravenous; details: in vivo
[36] = Volume of distribution at steady state in nonobese human at 4 mg/kg, iv administered as single dose 30 mins infusion; assay type: ADME, organism-based; design: dose 4 mg/kg, route intravenous; details: in vivo, read-out: Vdss
[37] = Mean residence time in adult human with hepatic impairment at 6 mg/kg, iv administered as single dose 30 mins infusion; assay type: ADME, organism-based; design: dose 6 mg/kg, route intravenous; details: in vivo
[38] = Cmax in adult human with hepatic impairment at 6 mg/kg, iv administered as single dose 30 mins infusion; assay type: ADME, organism-based; design: dose 6 mg/kg, route intravenous; details: in vivo
[39] = Unbound fraction in healthy human plasma at 8 mg/kg, iv administered as 30 mins infusion every 24 hrs measured on day 14; assay type: ADME, organism-based; design: dose 8 mg/kg, route intravenous
[40] = Volume of distribution at steady state in adult human with hepatic impairment at 6 mg/kg, iv administered as single dose 30 mins infusion; assay type: ADME, organism-based; design: dose 6 mg/kg, route intravenous; details: in vivo, read-out: Vdss
Homo sapiens [41] = test: Volume of distribution at steady state in healthy human at 4 mg/kg, iv administered as single dose 30 mins infusion; assay type: ADME, organism-based; design: dose 4 mg/kg, route intravenous; details: in vivo, 0.5 h
[42] = Drug excretion in moderately obese adult human urine assessed as unchanged drug at 4 mg/kg, iv administered as single dose 30 mins infusion; assay type: ADME, organism-based; design: dose 4 mg/kg, route intravenous; details: read-out: Drug uptake
[43] = Plasma concentration in nonobese human subjects at 4 mg/kg, iv administered as single dose 30 mins infusion measured after 24 hrs; assay type: ADME, organism-based; design: dose 4 mg/kg, route intravenous
[44] = Renal clearance in morbidly obese adult human at 4 mg/kg, iv administered as single dose 30 mins infusion; assay type: ADME, organism-based, Kidney; design: dose 4 mg/kg, route intravenous; details: in vivo, read-out: CL_renal (converted)

CCCCCCCCCC(=O)N[C@@H](Cc1c[nH]c2ccccc12)C(=O)N[C@H](CC(N)=O)C(=O)N[C@@H](CC(=O)O)C(=O)N[C@@H]1C(=O)NCC(=O)N[C@@H](CCCN)C(=O)N[C@@H](CC(=O)O)C(=O)N[C@H](C)C(=O)N[C@@H](CC(=O)O)C(=O)NCC(=O)N[C@H](CO)C(=O)N[C@@H]([C@H](C)CC(=O)O)C(=O)N[C@@H](CC(=O)c2ccccc2N)C(=O)O[C@@H]1C
clearance [1]: 0.123 mL/min/kg
Vd [2]: 0.15 L/kg
AUC(0-inf) [3]: 598 µg·h/mL
MRT [4]: 12.4 h
Vd [5]: 0.096 L/kg
half-life [6]: 8.9 h
Cmax [7]: 133 µg/mL
Vd (Homo sapiens [8]): 0.1059 L/kg
half-life [9]: 8.1 h
Vd [10]: 0.101 L/kg
half-life [11]: 8.04 h
half-life [12]: 7.9 h
Cmax [13]: 106 µg/mL
AUC(0-inf) [14]: 530 µg·h/mL
AUC(0-inf) [15]: 1080 µg·h/mL
CL (Homo sapiens [16]): 1.41 mL/min/kg
clearance [17]: 0.143 mL/min/kg
fraction unbound at 2 h [18]: 0.063
MRT [19]: 10.9 h
clearance [20]: 0.15 mL/min/kg
AUC(0-inf) [21]: 1270 µg·h/mL
CL renal at 0.5 h [22]: 0.12 mL/min/kg
dose excreted at 0.5 h [23]: 52.3%
CL renal at 0.5 h [24]: 0.139 mL/min/kg
Vd [25]: 0.0992 L/kg
CL (Homo sapiens [26]): 0.833 mL/min/kg
fraction unbound at 0.5 h [27]: 0.058
MRT [28]: 11.9 h
half-life [29]: 7.7 h
Vd [30]: 0.0858 L/kg
Cmax [31]: 77.5 µg/mL
Cmax [32]: 54.6 µg/mL
half-life [33]: 7.74 h
clearance [34]: 0.125 mL/min/kg
AUC (Homo sapiens [35]): 729.8 µg·h/mL
Vd [36]: 0.11 L/kg
MRT [37]: 12 h
Cmax [38]: 114 µg/mL
fraction unbound at 14 day [39]: 0.09
Vd [40]: 0.08 L/kg
Vdss (Homo sapiens [41]): 6057 mL
dose excreted at 0.5 h [42]: 51.8%
concentration at 24 h [43]: 3.39 µg/mL
CL renal at 0.5 h [44]: 0.134 mL/min/kg
